System: U2OS
Test: Multiplex assay against U2OS
Format: toxicity, cell-based
Conditions: human
Method in brief: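 Tubulin, mitochondrial-mass and membrane-permeability phenotypes are per cents of healthy-nucleus cells. Cells were gated by CellPathfinder machine learning into Hoechst high-intensity objects or normal cells, normal cells into healthy, pyknosed or fragmented nuclei, and pyknosed cells into mitotic or apoptotic. Before that, live cells stained at seeding with Hoechst33342, BioTracker Green Microtubule Cytoskeleton Dye, MitoTracker Red and Annexin V Alexa Fluor 680 were imaged on a CQ1 microscope at 37°C and 5% CO2 after compound addition.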

[1] = 12 h, 1 µM, compound concentration 1 uM, replicate 1
[2] = 12 h, 1 µM, compound concentration 1 uM, replicate 2
[3] = 12 h, 10 µM, compound concentration 10 uM, replicate 1
[4] = 12 h, 10 µM, compound concentration 10 uM, replicate 2
[5] = 24 h, 1 µM, compound concentration 1 uM, replicate 1
[6] = 24 h, 1 µM, compound concentration 1 uM, replicate 2
[7] = 24 h, 10 µM, compound concentration 10 uM, replicate 1
[8] = 24 h, 10 µM, compound concentration 10 uM, replicate 2
[9] = 48 h, 1 µM, compound concentration 1 uM, replicate 1
[10] = 48 h, 1 µM, compound concentration 1 uM, replicate 2
[11] = 48 h, 10 µM, compound concentration 10 uM, replicate 1
[12] = 48 h, 10 µM, compound concentration 10 uM, replicate 2

Cc1nc(-c2ccc(-c3ccc(C(=O)N4CCc5cc6c(cc54)C4(CCN(C)CC4)CO6)cc3)c(C)c2)no1 [SB-224289]
Population Apoptotic (%) [1]: 50%
Population Fragmented Nuclei (%) [1]: 11%
Population Healthy Nuclei (%) [1]: 74%
Population Hoechst High Intensity Objects (%) [1]: 8%
Population Membrane Permeable-Phenotype (%) [1]: 6%
Population Mitochondria Different-Phenotype (%) [1]: 43%
Population Mitotic Cells (%) [1]: 50%
Population Normal (%) [1]: 91%
Population Pyknosed Nuclei (%) [1]: 13%
Population Tubulin-Different-Phenotype (%) [1]: 46%
Total Cell Count [1]: 130
Population Apoptotic (%) [2]: 28%
Population Fragmented Nuclei (%) [2]: 4%
Population Healthy Nuclei (%) [2]: 81%
Population Hoechst High Intensity Objects (%) [2]: 12%
Population Membrane Permeable-Phenotype (%) [2]: 10%
Population Mitochondria Different-Phenotype (%) [2]: 42%
Population Mitotic Cells (%) [2]: 71%
Population Normal (%) [2]: 87%
Population Pyknosed Nuclei (%) [2]: 14%
Population Tubulin-Different-Phenotype (%) [2]: 37%
Total Cell Count [2]: 65
Population Apoptotic (%) [3]: 62%
Population Fragmented Nuclei (%) [3]: 19%
Population Healthy Nuclei (%) [3]: 61%
Population Hoechst High Intensity Objects (%) [3]: 7%
Population Membrane Permeable-Phenotype (%) [3]: 45%
Population Mitochondria Different-Phenotype (%) [3]: 98%
Population Mitotic Cells (%) [3]: 37%
Population Normal (%) [3]: 92%
Population Pyknosed Nuclei (%) [3]: 19%
Population Tubulin-Different-Phenotype (%) [3]: 98%
Total Cell Count [3]: 147
Population Apoptotic (%) [4]: 63%
Population Fragmented Nuclei (%) [4]: 7%
Population Healthy Nuclei (%) [4]: 77%
Population Hoechst High Intensity Objects (%) [4]: 11%
Population Membrane Permeable-Phenotype (%) [4]: 54%
Population Mitochondria Different-Phenotype (%) [4]: 100%
Population Mitotic Cells (%) [4]: 36%
Population Normal (%) [4]: 88%
Population Pyknosed Nuclei (%) [4]: 15%
Population Tubulin-Different-Phenotype (%) [4]: 100%
Total Cell Count [4]: 56
Population Apoptotic (%) [5]: 53%
Population Healthy Nuclei (%) [5]: 75%
Population Hoechst High Intensity Objects (%) [5]: 6%
Population Membrane Permeable-Phenotype (%) [5]: 4%
Population Mitochondria Different-Phenotype (%) [5]: 40%
Population Mitotic Cells (%) [5]: 46%
Population Normal (%) [5]: 93%
Population Pyknosed Nuclei (%) [5]: 9%
Population Tubulin-Different-Phenotype (%) [5]: 25%
Total Cell Count [5]: 152
Population Apoptotic (%) [6]: 0%
Population Fragmented Nuclei (%) [6]: 15%
Population Healthy Nuclei (%) [6]: 77%
Population Hoechst High Intensity Objects (%) [6]: 9%
Population Membrane Permeable-Phenotype (%) [6]: 6%
Population Mitochondria Different-Phenotype (%) [6]: 38%
Population Mitotic Cells (%) [6]: 100%
Population Normal (%) [6]: 90%
Population Pyknosed Nuclei (%) [6]: 7%
Population Tubulin-Different-Phenotype (%) [6]: 22%
Total Cell Count [6]: 73
Population Apoptotic (%) [7]: 75%
Population Fragmented Nuclei (%) [7]: 24%
Population Healthy Nuclei (%) [7]: 51%
Population Hoechst High Intensity Objects (%) [7]: 9%
Population Membrane Permeable-Phenotype (%) [7]: 84%
Population Mitochondria Different-Phenotype (%) [7]: 98%
Population Mitotic Cells (%) [7]: 25%
Population Normal (%) [7]: 90%
Population Pyknosed Nuclei (%) [7]: 23%
Population Tubulin-Different-Phenotype (%) [7]: 98%
Total Cell Count [7]: 171
Population Apoptotic (%) [8]: 76%
Population Fragmented Nuclei (%) [8]: 16%
Population Healthy Nuclei (%) [8]: 56%
Population Hoechst High Intensity Objects (%) [8]: 11%
Population Membrane Permeable-Phenotype (%) [8]: 86%
Population Mitochondria Different-Phenotype (%) [8]: 100%
Population Mitotic Cells (%) [8]: 23%
Population Normal (%) [8]: 88%
Population Pyknosed Nuclei (%) [8]: 26%
Population Tubulin-Different-Phenotype (%) [8]: 100%
Total Cell Count [8]: 63
Population Apoptotic (%) [9]: 54%
Population Fragmented Nuclei (%) [9]: 12%
Population Healthy Nuclei (%) [9]: 77%
Population Hoechst High Intensity Objects (%) [9]: 6%
Population Membrane Permeable-Phenotype (%) [9]: 3%
Population Mitochondria Different-Phenotype (%) [9]: 15%
Population Mitotic Cells (%) [9]: 45%
Population Normal (%) [9]: 93%
Population Tubulin-Different-Phenotype (%) [9]: 15%
Total Cell Count [9]: 156
Population Apoptotic (%) [10]: 50%
Population Fragmented Nuclei (%) [10]: 9%
Population Healthy Nuclei (%) [10]: 80%
Population Hoechst High Intensity Objects (%) [10]: 9%
Population Membrane Permeable-Phenotype (%) [10]: 8%
Population Mitochondria Different-Phenotype (%) [10]: 14%
Population Mitotic Cells (%) [10]: 50%
Population Normal (%) [10]: 90%
Population Pyknosed Nuclei (%) [10]: 10%
Population Tubulin-Different-Phenotype (%) [10]: 11%
Total Cell Count [10]: 88
Population Apoptotic (%) [11]: 81%
Population Fragmented Nuclei (%) [11]: 27%
Population Healthy Nuclei (%) [11]: 28%
Population Hoechst High Intensity Objects (%) [11]: 15%
Population Membrane Permeable-Phenotype (%) [11]: 94%
Population Mitochondria Different-Phenotype (%) [11]: 97%
Population Mitotic Cells (%) [11]: 18%
Population Normal (%) [11]: 84%
Population Pyknosed Nuclei (%) [11]: 44%
Population Tubulin-Different-Phenotype (%) [11]: 97%
Total Cell Count [11]: 225
Population Apoptotic (%) [12]: 88%
Population Fragmented Nuclei (%) [12]: 8%
Population Healthy Nuclei (%) [12]: 46%
Population Hoechst High Intensity Objects (%) [12]: 18%
Population Membrane Permeable-Phenotype (%) [12]: 75%
Population Mitochondria Different-Phenotype (%) [12]: 100%
Population Mitotic Cells (%) [12]: 11%
Population Normal (%) [12]: 81%
Population Pyknosed Nuclei (%) [12]: 45%
Population Tubulin-Different-Phenotype (%) [12]: 100%
Total Cell Count [12]: 85
